High-throughput results: PubChem, Sanford-Burnham Center for Chemical Genomics
Shown are actives, neighbours in structure and some others; about 1.8% of the full set was active somewhere.
MIN6 prolif – inducers of MIN6 beta-cell proliferation, primary screen, ATP luminescence, uHTS; MIN6 cells proliferation, ATPlite luminescence, 48 h; cells starved in 0.2% serum; 100% = growth in 10% serum; proliferation, % at 10 µM; 330,000 tested, 0.29% active; AID 2380, 2010;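 active = compounds whose signal lies at least 3.5 SD above the mean of all wells on their plate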
PPC-1+TRAIL kill – compounds killing PPC-1 cancer cells with TRAIL present, primary screen, TRAIL potentiator project, ATPLite luminescence, uHTS; cell killing (% activity), % at 4 µM or 5 µM; AID 1443, 2008; 220,000 tested, 0.41% active; PPC-1 cells + TRAIL, ATPLite viability luminescence;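 active = cell killing above 50% in the first pass at 4 µM, then a duplicate retest at 5 µM averaging 50% or more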
TRAIL sens C8 – viability loss with TRAIL in NB7+C8 cells, primary screen, TRAIL sensitizer project, cell-based, ATPlite luminescence; 360,000 tested, 1% active; inhibition (viability loss, TRAIL sensitization), % at 10 µM; AID 624354, 2012;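 active = compounds causing at least 50% loss of cell viability in the single-dose screen, relative to plate controls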
iPSC survival up – enhancers of single-cell hiPSC survival, primary screen, ATPlite luminescence; AID 602274, 2012; survival enhancement, % at 20 µM; 100% = ROCK inhibitor wells, 0% = DMSO; 360,000 tested, 0.044% active; in the data active = survival enhancement above about 18%;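 also: cells exposed to compounds for 16 hours before the ATP read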
FLuc act counter – FLuc activators, initial screening, artefact control for FLuc-dependent activation tests, biochemical, ATPlite luminescence; Luciferin 4-monooxygenase (Photinus pyralis), P08659; ATPlite luciferase biochemical, 10 min; 0 = ATP-free wells, 1 = DMSO control; activation factor at 10 µM; 200,000 tested, under 10 active; AID 1027, 2008;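 active = luciferase activation factor, scaled between plate controls, of at least 2 with compound at 10 µM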
Target sequence (P08659 whole entry, looked up): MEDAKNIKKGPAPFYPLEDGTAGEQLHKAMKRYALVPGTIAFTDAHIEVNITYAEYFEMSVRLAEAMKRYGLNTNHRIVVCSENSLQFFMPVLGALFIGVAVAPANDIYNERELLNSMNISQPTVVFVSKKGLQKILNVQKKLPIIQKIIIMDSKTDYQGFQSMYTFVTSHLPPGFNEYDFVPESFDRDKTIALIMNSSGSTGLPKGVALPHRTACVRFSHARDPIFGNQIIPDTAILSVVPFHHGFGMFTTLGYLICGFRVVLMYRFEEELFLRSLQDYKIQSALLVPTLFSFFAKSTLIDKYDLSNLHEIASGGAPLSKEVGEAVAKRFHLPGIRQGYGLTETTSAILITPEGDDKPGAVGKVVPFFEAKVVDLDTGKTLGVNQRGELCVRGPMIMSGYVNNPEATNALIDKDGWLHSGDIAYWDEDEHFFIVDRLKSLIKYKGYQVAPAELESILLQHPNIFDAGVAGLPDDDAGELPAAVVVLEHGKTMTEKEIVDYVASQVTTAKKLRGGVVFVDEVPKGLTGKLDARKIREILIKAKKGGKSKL
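Material: luciferase plus luciferin reagent, cell-free. Medium: PBS buffer for ATP. Also added: ATP substrate, dispensed from a 10.24 µM working solution in PBS. Doses: test compounds dosed from 2 mM stocks in 100% DMSO. Incubation: 10 min post-reagent at room temperature. Technique: light output (luminescence). Read-out basis: luminescence gain marking luciferase activators.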
FLuc inhib CS – firefly luciferase enzyme inhibitors, primary screen, artefact control for luciferase-based inhibitor screens, biochemical, luminescence, ATPLite; 10 min; Luciferin 4-monooxygenase (Photinus pyralis), P08659; 200,000 tested, 1.5% active; inhibition, % at 10 µM;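 active = inhibition above about 50% when tested at 10 µM, limit read from the data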
PPC1 cytotox – cytotoxicity in PPC-1 cells, confirmation, cytotoxicity control for TRAIL apoptosis potentiator project, cell-based, ATP content luminescence. shares compounds with PPC-1+TRAIL kill. PPC-1 viability, ATPlite luminescence, overnight. cytotoxicity, % at 5 µM. 1,200 tested, 50% active. AID 1447, 2008;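 active = reconfirmed compounds whose average cytotoxicity reaches 50% or more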
Each line names hits and unclear results; the compound was inactive in the other large screens (follow-up assays come after a bar, where shown).

Cc1ccc(-c2nc3cc(N)ccc3o2)c(C)c1	TRAIL sens C8 58.0, FLuc inhib CS 78.3 | PPC1 cytotox inactive
O=C(CNS(=O)(=O)c1cccc(Cl)c1)Nc1ccc(-c2nc3ccccc3s2)cc1	none
CCn1cc(-c2n[nH]c(=S)n2-c2ccc(C)cc2Br)c(=O)c2ccc(C)nc21	none (no result: FLuc act counter, FLuc inhib CS)
CCCc1ccc(C(=O)NC(=O)c2ccccc2O)cc1	PPC-1+TRAIL kill 61, TRAIL sens C8 74 (no result: FLuc act counter, FLuc inhib CS) | PPC1 cytotox 61
c1ccc(-c2nn3c(Cn4nnc5ccccc54)nnc3s2)nc1	none
COc1ccc(-n2c(SCC(=O)NC3CC3)nc3ccccc3c2=O)cc1OC	none (no result: PPC-1+TRAIL kill, FLuc act counter, FLuc inhib CS)
C=CCOC(=O)c1sc(NC(=O)c2ccc(OC)cc2)nc1C	none
Nc1cccnc1S(=O)(=O)c1cccc(C(F)(F)F)c1	none (no result: PPC-1+TRAIL kill, FLuc act counter, FLuc inhib CS)
CCOc1ccc(-n2c(SC(C)C)nc3c(c2=O)SCC3)cc1	none
COc1cc(SC)ccc1C(=O)Nc1ccc(Cl)cn1	PPC-1+TRAIL kill 87, TRAIL sens C8 90, FLuc inhib CS 94 | PPC1 cytotox 87
CC(c1ccco1)N(C(=O)COc1ccc(Cl)cc1)c1ccccn1 (centres undefined)	none
COc1ccc(C(=O)Nc2ccccc2C(=O)N/N=C/c2ccccn2)cc1OC	PPC-1+TRAIL kill 75, TRAIL sens C8 85 (no result: FLuc act counter, FLuc inhib CS) | PPC1 cytotox 75
COC(=O)C1C(=O)c2c([nH]c(C(=O)OCCOC(C)C)c2C)CC1C (centres undefined)	none (no result: TRAIL sens C8, iPSC survival up) | PPC1 cytotox inactive
O=C(O)c1cc(Cl)ccc1NC(=O)C1CCCO1 (centres undefined)	none | PPC1 cytotox inactive
Cc1ccc(S(=O)(=O)NC2CCCC(C(=O)O)C2)cc1 (centres undefined)	none | PPC1 cytotox inactive
COc1cccc2c1nc(C)c1cc(C)oc12	none
COC(=O)c1ccc2nc(NC(=O)C(C)(C)C)sc2c1	PPC-1+TRAIL kill 85.3, TRAIL sens C8 90.2, FLuc inhib CS 95.2 | PPC1 cytotox 86.2
CCC(=O)Nc1cccc(NC(=O)CSc2nc3c(c(=O)n(C)c(=O)n3C)n2C)c1	none (no result: PPC-1+TRAIL kill, FLuc act counter, FLuc inhib CS)
CNC(=O)c1cc2c(s1)CCCCCC2	none
COc1ccc(N=CC2=C(O)c3ccccc3C2=O)c(OC)c1	PPC-1+TRAIL kill 82.2, TRAIL sens C8 91.5, FLuc inhib CS 95.2 | PPC1 cytotox 85.3
CC1CCCN(c2ccc3nc4ccccc4c(=O)n3n2)C1 (centres undefined)	PPC-1+TRAIL kill 83, TRAIL sens C8 78, FLuc inhib CS 94 | PPC1 cytotox 83
O=C(CCS(=O)(=O)c1ccccc1)Nc1ccc(-c2nc3ccccc3s2)cc1	PPC-1+TRAIL kill 54, TRAIL sens C8 65 | PPC1 cytotox inactive
COc1ccc(N(CC(=O)N2CCc3ccccc3C2)S(C)(=O)=O)cc1Cl	none (no result: PPC-1+TRAIL kill, FLuc act counter, FLuc inhib CS)
COc1ccc(-c2cc(=O)c3cc(O)ccc3o2)cc1	FLuc inhib CS 54 | PPC1 cytotox inactive
CNS(=O)(=O)c1cccc(C(=O)OCC(=O)Nc2ccc(-c3nc4ccc(C)cc4s3)cc2)c1	TRAIL sens C8 75 | PPC1 cytotox inactive
O=C(NCC1CCCO1)c1ccc2c(c1)C(=O)N(C1CCCCC1)C2=O (centres undefined)	none | PPC1 cytotox inactive
Nc1ccc2oc(-c3cccc4ccccc34)nc2c1	none
Cc1ccc(-c2nc3ncccn3c2Nc2ccc3c(c2)OCCO3)cc1	none
Cc1ccc(C(=O)Nc2nc(C(N)Cc3ccc(C(F)(F)F)cc3)cs2)cc1 (centres undefined)	none (no result: MIN6 prolif, PPC-1+TRAIL kill, FLuc act counter, FLuc inhib CS)
COc1cccc(CN(C)C(=O)CSC(C)C(=O)Nc2cc(C)on2)c1OC (centres undefined)	none (no result: PPC-1+TRAIL kill, FLuc act counter, FLuc inhib CS)
CCOC(=O)[C@H]1[C@H]2COc3ccccc3[C@@H]2N2C(=O)[C@@H](CO)NC(=O)[C@@]12C	none (no result: PPC-1+TRAIL kill, FLuc act counter, FLuc inhib CS)
COc1ccc(OC)c(/C=N/NC(=O)c2[nH]ncc2Br)c1	none (no result: FLuc act counter, FLuc inhib CS)
COc1ccc(S(=O)(=O)N2CCOCC2)cc1NC(=O)c1cccc(Cl)c1	none (no result: PPC-1+TRAIL kill, FLuc act counter, FLuc inhib CS)
Cc1ccc(/C=C/C(=O)c2ccc(O)cc2)cc1	none (no result: FLuc act counter, FLuc inhib CS)
CCc1ccc(NC(=S)Nc2cccc3cnccc23)cc1	none | PPC1 cytotox inactive
COc1ccc(CCNC(=O)c2cc3cc(F)ccc3nc2C)cc1OC	none (no result: PPC-1+TRAIL kill, FLuc act counter, FLuc inhib CS)
O=C(N/N=C/c1cccc([N+](=O)[O-])c1)c1ccc2c(c1)OCCO2	PPC-1+TRAIL kill 68.5, TRAIL sens C8 68.1, FLuc inhib CS 84.2 | PPC1 cytotox 67.9
COc1ccc(-c2nc3ncccn3c2Nc2ccc3c(c2)OCCO3)cc1	none | PPC1 cytotox inactive
O=C(Nc1cccnc1Cl)c1ccc2c(Cl)c3c(nc2c1)CCC3	PPC-1+TRAIL kill 63, TRAIL sens C8 76, FLuc inhib CS 91 (no result: MIN6 prolif) | PPC1 cytotox 65
Cc1ccc(-c2cc(NC=O)c3ncc(-c4cnn(C)c4)n3c2)cc1	none (no result: MIN6 prolif, PPC-1+TRAIL kill, FLuc act counter, FLuc inhib CS)
CC1CN(C(=S)Nc2cccc(Cl)c2Cl)CC(C)O1 (centres undefined)	none (no result: PPC-1+TRAIL kill, FLuc act counter, FLuc inhib CS)
N#Cc1cccc2c1-c1ccccc1/C2=N/NC(N)=S	none (no result: PPC-1+TRAIL kill, FLuc act counter, FLuc inhib CS)
Cc1nnc2sc(-c3ccccn3)nn12	none | PPC1 cytotox inactive
CC(c1ccccc1)N1C(=O)c2cccnc2C1=O (centres undefined)	none (no result: PPC-1+TRAIL kill, FLuc act counter, FLuc inhib CS)
CCc1ccc(-c2ccc(SCC(=O)Nc3nnc(C)s3)nn2)cc1	PPC-1+TRAIL kill 74, TRAIL sens C8 75, FLuc inhib CS 85 | PPC1 cytotox 71
COc1cccc2nc3cc(C)c(C)cc3nc12	PPC-1+TRAIL kill 70.5, TRAIL sens C8 68.2 (no result: FLuc act counter, FLuc inhib CS) | PPC1 cytotox 68.0
Cc1ccccc1N=CC1=C(O)c2ccccc2C1=O	PPC-1+TRAIL kill 84.2, TRAIL sens C8 90.0, FLuc inhib CS 96.1 | PPC1 cytotox 82.2
NC(=O)c1ccccc1NS(=O)(=O)c1cccs1	none
Cc1ccc(NC(=O)C2(N(CC(C)C)C(=O)Cn3nnnc3N)CCCCC2)cc1	none
O=C(/C=C/c1ccccc1)NCC(=O)N/N=C/c1cccs1	none (no result: PPC-1+TRAIL kill, FLuc act counter, FLuc inhib CS)
CCOC(=O)C(C)C(C)=O (centres undefined)	none (no result: PPC-1+TRAIL kill, FLuc act counter, FLuc inhib CS)
